Measurements: ChEMBL document CHEMBL5365541, “Designing peptide amphiphiles as novel antibacterials and antibiotic adjuvants against gram-negative bacteria” (Bioorg Med Chem, 2023)
Converted amounts (≈) assume the structure as drawn. The source made the active and inactive calls. The calls are words filed in the database; no cut-off is given here. Starred links: 1 amine or outer side, 2 acyl side, 3 side chain; linkers in the order of their positions; H or OH if unused. Non-standard residues stand in square brackets, D forms with d. Residues, ends and D or L forms follow the SMILES beside them. X2 = CCCCCCCCCCCCCCCCN([C@@H](C)C(=O)[*:2])[*:1]

Experiments:
Acinetobacter baumannii [1] = experiment: Synergistic antibacterial activity against Acinetobacter baumannii assessed as fractional inhibitory concentration index incubated for 20 to 24 hrs in presence of rifampicin by checkerboard broth microdilution assay; format: functional; settings: time 20-24 hrs
Procedure, shortened: (§1)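 Checkerboard broth microdilution. E. coli K12 or A. baumannii clinical isolate grown to mid-log (OD ~0.8) and diluted to ~10^5 CFU/mL in MHB. Two-fold dilutions of rifampicin or vancomycin run across the plate against two-fold PA dilutions down it. Incubated 20–24 h at 37 °C, OD read at 470 nm. FICi calculated from the combination MICs.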

Acinetobacter baumannii [2] = experiment: Antibacterial activity against Acinetobacter baumannii incubated for 20 to 24 hrs by broth microdilution method; format: functional; settings: time 20-24 hrs
Procedure, shortened: (§2)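 Broth microdilution: colonies suspended directly to 1.5×10^8 CFU/mL (0.5 McFarland), then diluted in Mueller–Hinton broth to ~10^5 CFU/mL final. PA stock 1 mg/mL in water, pH 7, serially diluted in MHB. Plates incubated 20–24 h at 37 °C. MIC = lowest concentration inhibiting growth, read as OD600 with optional 1% TTC staining. Triplicate.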

Escherichia coli [3] = experiment: Synergistic antibacterial activity against Escherichia coli K12 assessed as fractional inhibitory concentration index incubated for 20 to 24 hrs in presence of rifampicin by checkerboard broth microdilution assay; format: functional; settings: time 20-24 hrs; procedure, shortened: as §1
Cell membrane [4] = experiment: Induction of inner membrane permeability in Escherichia coli K12 at 8 to 16 ug/mL by propidium iodide staining based spectrofluorometry; format: subcellular; settings: dose 8-16 µg/ml
Procedure, shortened: (§3)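 E. coli K12 grown in MHB to mid-log, washed twice in PBS, and diluted to 10^6 CFU/mL in 5 mM HEPES + glucose. Cells preincubated with […] at least 15 min at 37 °C. Then treated with agent at 1/8, 1× or 2× MIC, or with PA–vancomycin 1:1. Fluorescence read at ex 535 / em 615 nm. Polymyxin B as positive control; untreated cells as negative control.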

[5] = Hemolytic activity in human red blood cells assessed as hemolysis at 8 ug/ml incubated for 60 min relative to control; format: toxicity, cell-based, Erythrocyte; settings: at 8 µg/mL, read-out: Activity
Procedure, shortened: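 Washed human RBCs at 0.25×10^8 cells/mL final in PBS, mixed with PA (stocks 16–1024 µg/mL, equal volume). Shaken 10 min, then incubated 60 min at 37 °C, 5% CO2. Cells pelleted at 1000 × g; supernatant hemoglobin read at OD405. 5% Triton X-100 taken as 100% hemolysis; water as negative control.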

Cell membrane [6] = experiment: Induction of inner membrane permeability in Escherichia coli K12 at 4 ug/mL by propidium iodide staining based spectrofluorometry; format: subcellular; settings: dose 4.0 µg/ml; procedure, shortened: as §3
[7] = Self assembly property of the compound assessed as formation of micelles at 1 mg/ml incubated overnight by transmission electron microscopy; format: physicochemical
Procedure, shortened: (§4)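 Samples were dissolved at 2 mM in water, pH 7, and left at room temperature overnight. Applied to copper grids for 5 min, blotted, and negatively stained with NanoVan for 30 s. Imaged by TEM at 120 kV.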

Acinetobacter baumannii [8] = experiment: Synergistic antibacterial activity against Acinetobacter baumannii assessed as potentiation of rifampicin-induced antibacterial activity by measuring fold increase in rifampicin MIC incubated for 20 to 24 hrs by checkerboard broth microdilution assay relative to rifampicin alone; format: functional; settings: time 20-24 hrs; procedure, shortened: as §1
[9] = Retention time of the compound by RP-HPLC analysis; format: physicochemical
Procedure, shortened: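 Reverse-phase HPLC, linear gradient 0–100% acetonitrile in water with 0.1% TFA over 20 min; retention time recorded.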

Cell membrane [10] = experiment: Induction of inner membrane permeability in Escherichia coli K12 assessed as shift in bacterial zeta potential at 80 ug/ml measured after 1 hr; format: subcellular; settings: dose 80.0 µg/ml
Staphylococcus aureus [11] = experiment: Antibacterial activity against methicillin-resistant Staphylococcus aureus JE2 incubated for 20 to 24 hrs by broth microdilution method; format: functional; settings: time 20-24 hrs
Procedure, shortened: (§5)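 Broth microdilution in MHB: direct colony suspension at 0.5 McFarland diluted to ~10^5 CFU/mL final; peptide stock 1 mg/mL in water at pH 7, serially diluted. Incubated 20-24 h at 37 °C; MIC taken as the lowest concentration inhibiting growth (OD 600 nm, 1% TTC stain); triplicate; vancomycin and gentamicin as positive controls.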

Staphylococcus aureus [12] = experiment: Antibacterial activity against methicillin resistant Staphylococcus aureus JE2 assessed as fold increase in MIC after 5 days by broth microdilution method relative to MIC before 5 days; format: functional; settings: time 5 day
Escherichia coli [13] = experiment: Antibacterial activity against Escherichia coli K12 incubated for 20 to 24 hrs by broth microdilution method; format: functional; settings: time 20-24 hrs; procedure, shortened: as §2
Cell membrane [14] = experiment: Induction of inner membrane permeability in methicillin-resistant Staphylococcus aureus JE2 assessed as shift in bacterial zeta potential at 80 ug/ml measured after 1 hr; format: subcellular; settings: dose 80.0 µg/ml
Procedure, shortened: (§6)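 Mid-log MRSA JE2 from MHB (OD ~0.8) washed and resuspended in PBS at 5×10^7 CFU/mL, exposed to peptide at 10 × MIC for 1 h, then zeta potential measured at 25 °C; untreated cells as negative control, daptomycin and polymyxin B as reference drugs.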

Staphylococcus aureus [15] = experiment: Antibacterial activity against methicillin-resistant Staphylococcus aureus LAC incubated for 20 to 24 hrs by broth microdilution method; format: functional; settings: time 20-24 hrs; procedure, shortened: as §5
[16] = Self assembly property of the compound assessed as zeta potential at 250 ug/mL at pH 7 measured after 2 hrs; format: physicochemical; settings: pH 7, 2 h, dose 250 µg/ml
Procedure, shortened: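 Peptide self-assembled at 1 mg/mL, pH 7, annealed 2 h at 80 °C, and aged overnight. Diluted to 250 µg/mL in water; zeta potential measured at 25 °C.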

HEK293 = experiment: Cytotoxicity against HEK293 cells assessed as reduction in cell viability at 64 to 256 ug/ml incubated for 24 hrs by XTT assay; format: toxicity, cell-based; settings: human, hek293, 24 h, dose 64-256 µg/ml
Procedure, shortened: (§7)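 HEK-293 cells, passages 3–8, seeded at 5×10^4 per well and preincubated 24 h at 37 °C, 5% CO2. Medium replaced with serially diluted PA, final 8–256 µg/mL, for 24 h, in triplicate. XTT reagent (0.5 mg/mL) added for 4 h at 37 °C, then absorbance read at 600 nm.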

Escherichia coli [17] = experiment: Synergistic antibacterial activity against Escherichia coli K12 assessed as potentiation of rifampicin-induced antibacterial activity by measuring fold increase in rifampicin MIC incubated for 20 to 24 hrs by checkerboard broth microdilution assay relative to rifampicin alone; format: functional; settings: time 20-24 hrs; procedure, shortened: as §1
[18] = Cytotoxicity against HEK293 cells assessed as cell viability up to 64 ug/ml incubated for 24 hrs by XTT assay relative to control; format: toxicity, cell-based; settings: human, up to 64 µg/mL, read-out: Activity; procedure, shortened: as §7
Staphylococcus aureus [19] = experiment: Antibacterial activity against methicillin-resistant Staphylococcus aureus 13C incubated for 20 to 24 hrs by broth microdilution method; format: functional; settings: time 20-24 hrs; procedure, shortened: as §5
Escherichia coli [20] = experiment: Induction of morphological changes in Escherichia coli K12 assessed as membrane deformations with protruding bumps at 8 ug/ml incubated for 2 hrs by scanning electron microscopy; format: functional, organism-based; settings: dose 8.0 µg/ml
Escherichia coli [21] = experiment: Induction of morphological changes in Escherichia coli K12 assessed as membrane deformations with protruding holes at 8 ug/ml incubated for 2 hrs by scanning electron microscopy; format: functional, organism-based; settings: dose 8.0 µg/ml
Staphylococcus aureus [22] = experiment: Disruption of preformed biofilm in methicillin-resistant Staphylococcus aureus JE2 at MIC to 4 times MIC; format: functional, organism-based
Cell membrane [23] = experiment: Induction of inner membrane permeability in methicillin-resistant Staphylococcus aureus JE2 assessed as shift in bacterial zeta potential at 40 ug/ml measured after 1 hr; format: subcellular; settings: dose 40.0 µg/ml; procedure, shortened: as §6
[24] = Self assembly property of the compound assessed as width of micelles at 1 mg/ml incubated overnight by transmission electron microscopy; format: physicochemical; procedure, shortened: as §4
Escherichia coli [25] = experiment: Ratio of MIC for Escherichia coli K12 at pH 5.5 to MIC for Escherichia coli K12 at pH 7.0
[26] = Toxicity in Galleria mellonella assessed as survival at 125 to 150 mg/kg measured after 4 days relative to control; format: organism-based; settings: in vivo, dose 125-150 mg/kg, time 4 day
Procedure, shortened: (§8)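 Acute toxicity in G. mellonella larvae following OECD guidelines: cohorts of five larvae injected starting at 25 mg/kg, retested […] on new larvae if lethality was under 40%, continuing until a toxic dose was found; incubated at 37 °C with mortality recorded daily over 4 days.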

Staphylococcus aureus [27] = experiment: Inhibition of biofilm formation in methicillin-resistant Staphylococcus aureus JE2 at MIC; format: functional, organism-based
Staphylococcus aureus [28] = experiment: Induction of morphological changes in methicillin-resistant Staphylococcus aureus JE2 assessed as membrane deformations with protruding holes at 8 ug/ml incubated for 2 hrs by scanning electron microscopy; format: functional, organism-based; settings: dose 8.0 µg/ml
Cell membrane [29] = experiment: Induction of inner membrane permeability in Escherichia coli K12 assessed as shift in bacterial zeta potential at 40 ug/ml measured after 1 hr; format: subcellular; settings: dose 40.0 µg/ml
Staphylococcus aureus [30] = experiment: Induction of morphological changes in Methicillin-resistant Staphylococcus aureus JE2 assessed as cytoplasmic leakage at 8 ug/ml incubated for 2 hrs by scanning electron microscopy; format: functional, organism-based; settings: dose 8.0 µg/ml
[31] = Toxicity in Galleria mellonella assessed as survival at 75 mg/kg measured after 4 days relative to control; format: organism-based; settings: in vivo, time 4 day; procedure, shortened: as §8
Staphylococcus aureus [32] = experiment: Ratio of MIC for methicillin-resistant Staphylococcus aureus JE2 at pH 5.5 to MIC for methicillin-resistant Staphylococcus aureus JE2 at pH 7.0
Staphylococcus aureus [33] = experiment: Induction of morphological changes in methicillin-resistant Staphylococcus aureus JE2 assessed as membrane deformations with protruding bumps at 8 ug/ml incubated for 2 hrs by scanning electron microscopy; format: functional, organism-based; settings: dose 8.0 µg/ml
Staphylococcus aureus [34] = experiment: Antibacterial activity against Methicillin-resistant Staphylococcus aureus JE2 infected in Galleria mellonella assessed as survival at 75 mg/kg measured after 4 days relative to control; format: functional; settings: JE2, 96 h, time 4 day
Procedure, shortened: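 G. mellonella larvae injected with 10 µL MRSA JE2 at a pre-set infective dose (60-80% lethality within 48 h, not 100% within 24 h) into last left proleg; after 2 h, 10 µL peptide or antibiotic injected into last right proleg; larvae held at 37 °C, mortality recorded daily for 4 days; untreated infected and PBS-only larvae as controls.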

Staphylococcus aureus [35] = experiment: Antibacterial activity against methicillin resistant Staphylococcus aureus JE2 measured over 21 days by broth microdilution method; format: functional, organism-based; settings: time 21.0 day
Escherichia coli [36] = experiment: Induction of morphological changes in Escherichia coli K12 assessed as cytoplasmic leakage at 8 ug/ml incubated for 2 hrs by scanning electron microscopy; format: functional, organism-based; settings: dose 8.0 µg/ml

CCCCCCCCCCCCCCCCN[C@@H](C)C(=O)N[C@@H](C)C(=O)N[C@@H](C)C(=O)N[C@@H](CCCCN)C(=O)N[C@@H](CCCNC(=N)N)C(=O)N[C@@H](CCCCN)C(=O)N[C@@H](CCCNC(=N)N)C(=O)O (H-[X2]AAKRKR-OH)
fractional inhibitory concentration index (FICI) (Acinetobacter baumannii [1]): 0.75
MIC (Acinetobacter baumannii [2]): 4 mg/L (≈ 3.9 µM)
fractional inhibitory concentration index (FICI) (Escherichia coli [3]): 0.62
Activity (Cell membrane [4]): Active
hemolysis at 1 h, 8 ug/ml [5]: 33.3%
Activity (Cell membrane [6]): inactive
Activity [7]: Active
fold change (FC) (Acinetobacter baumannii [8]): 2
Retention_time [9]: 14.3 min
Activity (Cell membrane [10]): Active
MIC (Staphylococcus aureus [11]): 8 mg/L (≈ 7.81 µM)
fold change (FC) (Staphylococcus aureus [12]): 2
MIC (Escherichia coli [13]): 8 mg/L (≈ 7.81 µM)
Activity (Cell membrane [14]): Active
MIC (Staphylococcus aureus [15]): 8 mg/L (≈ 7.81 µM)
Activity [16]: 10.8 mV
Activity (HEK293): Non-Toxic
fold change (FC) (Escherichia coli [17]): 8
viability at 24 h [18]: 100%
MIC (Staphylococcus aureus [19]): 8 mg/L (≈ 7.81 µM)

CCCCCCCCCCCCCCCCN[C@@H](CCCCN)C(=O)N[C@@H](CCCNC(=N)N)C(=O)N[C@@H](CCCCN)C(=O)N[C@@H](CCCNC(=N)N)C(=O)O
fractional inhibitory concentration index (FICI) (Acinetobacter baumannii [1]): 0.75
Activity (Escherichia coli [20]): Active
MIC (Acinetobacter baumannii [2]): 8 mg/L (≈ 9.86 µM)
Activity (Escherichia coli [21]): Active
fractional inhibitory concentration index (FICI) (Escherichia coli [3]): 0.62
Activity (Cell membrane [4]): Active
Activity (Staphylococcus aureus [22]): inactive
Activity (Cell membrane [23]): Active
Activity (Cell membrane [6]): inactive
Activity [24]: 7 nm
Ratio (Escherichia coli [25]): > 1
survival at 96 h [26]: 80%
fold change (FC) (Acinetobacter baumannii [8]): 2
inhibition (Staphylococcus aureus [27]): Active
Retention_time [9]: 13.8 min
Activity (Staphylococcus aureus [28]): Active
Activity (Cell membrane [29]): Active
MIC (Staphylococcus aureus [11]): 4 mg/L (≈ 4.93 µM)
Activity (Staphylococcus aureus [30]): Active
survival at 96 h [31]: 100%
Ratio (Staphylococcus aureus [32]): > 1
Activity (Staphylococcus aureus [33]): Active
MIC (Escherichia coli [13]): 4 mg/L (≈ 4.93 µM)
survival at 75 mg/kg (Staphylococcus aureus [34]): 60%
MIC (Staphylococcus aureus [15]): 8 mg/L (≈ 9.86 µM)
Activity (Staphylococcus aureus [35]): Active
Activity [16]: 15 mV
Activity (HEK293): Non-Toxic
Activity (Escherichia coli [36]): Active
viability at 24 h [18]: 100%
MIC (Staphylococcus aureus [19]): 8 mg/L (≈ 9.86 µM)
